An excerpt weighted towards active compounds, which were near 3.5% of everything screened.
Wnt bcat act: Wnt/beta-catenin pathway activators, primary screen, cell-based, plate reader, single point | Wnt/beta-catenin reporter cell assay, activator | activation, % at 9.35 µM | 300,000 tested, 1.2% active; in the data active = activation above about 30%, passing the limit was not always enough; inconclusive = no clear call, values can overlap the other calls;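 note: 0% = neutral control wells and 100% = positive control wells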
Env fusion inh: inhibitors of HIV-1 Env-driven cell-cell fusion, primary screen, HeLa-JRFL effector, CEM21 target cells, luciferase. inhibition, % at 12.3 µM. 360,000 tested, 1.1% active;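 active = mean replicate inhibition score of at least 50 and every replicate individually at or above 50; inconclusive = only one of the two criteria met; inactive = mean below 50 and not all replicates reaching 50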;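 note: 0% = plate neutral controls and 100% = maraviroc near 300 nM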
MITF act: activators of MITF-driven TRPM1 promoter reporter, primary screen, cell-based, SK-MEL-5, luciferase, single point | 300,000 tested, 0.75% active | SK-MEL-5 TRPM1-promoter luciferase, 24 h; % of positive control, neutral wells = 0 | AID 588334, 2011 | activation, % at 12.5 µM;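 active = mean activation of at least 80% with every replicate also reaching 80%; inconclusive = mean reaches 80% but some replicate falls short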;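 note: 0% = neutral control wells and 100% = parthenolide positive control wells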
esBAF inh: Bmi1 luciferase reporter increase in mESCs, primary screen, esBAF inhibitor project, mouse ES cells, Bmi1 luciferase knock-in, single point | 24 h; 100% = twice the neutral-well signal | reporter increase, % at 12.5 µM | 350,000 tested, 2% active | AID 602393, 2012; in the data active = activation above about 40%; inconclusive = no clear call, values can overlap the other calls;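 note: 0% = median of the plate's neutral control wells and 100% = double that signal; a rise in the Bmi1 reporter signal indicates esBAF inhibition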
Cneo AK release: Cryptococcus neoformans cell lysis inducers, primary screen, AK release luminescence, single concentration. C. neoformans lysis, adenylate kinase release luminescence, 4 h; normalised: neutral wells 0, clomiphene wells 100. lysis activity, % at 15 µM. 360,000 tested, 0.2% active. AID 651654, 2012;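 active = mean lysis activity across replicates of at least 80%, whatever share of replicates individually reach that level; inactive = mean lysis activity below 80%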
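Schedule: static 4 h at 37 °C with compound, 1 h detection; system: C. neoformans cells; benchmarks: Clomiphene as positive control; buffer or medium: fresh YPD medium; measure: luminescence rise reflecting yeast cell lysis; measured by: luminescent adenylate kinase detection reagent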
ERAP1 HTS inh: human ERAP1 aminopeptidase inhibitors, primary screen, biochemical, single point, plate reader | Endoplasmic reticulum aminopeptidase 1 (Homo sapiens), Q9NZ08 | recombinant ERAP1, Leu-AMC fluorescence, 60 min | inhibition, % at 10.7 µM | 340,000 tested, 0.15% active | AID 652197, 2013;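 active = mean replicate inhibition of at least 30%, or all replicates individually reaching that 30% level; inactive = mean below 30% and not every replicate reaching it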;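 note: 0% = neutral control wells and 100% = L-leucinethiol positive control wells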
Target sequence (Q9NZ08 whole entry, looked up): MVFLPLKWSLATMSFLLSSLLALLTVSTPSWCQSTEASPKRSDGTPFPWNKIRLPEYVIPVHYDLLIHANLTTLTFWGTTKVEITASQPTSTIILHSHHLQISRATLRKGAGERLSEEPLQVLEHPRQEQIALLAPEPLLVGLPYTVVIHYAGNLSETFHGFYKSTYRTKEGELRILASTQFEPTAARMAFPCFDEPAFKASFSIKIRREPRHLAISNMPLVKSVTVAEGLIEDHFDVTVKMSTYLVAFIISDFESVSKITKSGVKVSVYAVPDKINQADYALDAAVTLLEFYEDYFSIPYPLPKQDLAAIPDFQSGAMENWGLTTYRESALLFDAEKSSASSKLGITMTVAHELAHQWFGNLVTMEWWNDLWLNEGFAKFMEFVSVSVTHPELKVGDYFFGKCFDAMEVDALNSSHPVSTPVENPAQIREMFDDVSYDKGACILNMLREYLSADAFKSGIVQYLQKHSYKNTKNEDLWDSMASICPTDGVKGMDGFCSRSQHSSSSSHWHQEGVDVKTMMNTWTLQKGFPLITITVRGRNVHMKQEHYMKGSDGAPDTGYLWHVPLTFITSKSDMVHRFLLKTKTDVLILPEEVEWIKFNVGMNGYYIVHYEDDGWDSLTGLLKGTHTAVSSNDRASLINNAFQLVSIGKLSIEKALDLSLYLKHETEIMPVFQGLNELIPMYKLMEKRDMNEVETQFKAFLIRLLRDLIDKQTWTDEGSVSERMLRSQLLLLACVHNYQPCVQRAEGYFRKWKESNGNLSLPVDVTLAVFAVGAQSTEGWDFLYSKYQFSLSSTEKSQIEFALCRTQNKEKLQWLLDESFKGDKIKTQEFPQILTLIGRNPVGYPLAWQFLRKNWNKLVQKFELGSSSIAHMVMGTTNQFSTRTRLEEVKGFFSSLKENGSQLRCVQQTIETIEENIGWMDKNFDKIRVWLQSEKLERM
Starred values were filed as active, the others as inactive; i = inactive; ? = inconclusive; nt = no result shown; ! = not confirmed by another sample; [ ] = remark or other dose.

SMILES | Wnt bcat act | Env fusion inh | MITF act | esBAF inh | Cneo AK release | ERAP1 HTS inh
O=C(C[C@@H]1CC[C@H](NC(=O)c2cccc(F)c2)[C@H](CO)O1)NCc1ccc(Oc2ccccc2)cc1 | nt | 62*[16.7 µM] | nt | -2 | -3 | 1
O=C(Nc1ccc(NC(=O)c2ccccc2F)cc1)c1cccs1 | 37* | -57 | 137* | 74* | -3 | 2
CCCNC(=O)N(C)C[C@@H]1Oc2cc(C3=CCCC3)ccc2S(=O)(=O)N([C@H](C)CO)C[C@@H]1C | nt | -13[16.7 µM] | nt | 3 | 2 | nt
COc1ccc(-c2cn3cccc(C)c3n2)cc1F | 33* | -83 | 92* | nt | nt | -1
O=C(O)c1ccc(-n2ncc3c2/C(=C/c2cccc([N+](=O)[O-])c2)CC3)cc1 | ? | 19 | 138* | nt | nt | nt
CN1CCN(/N=C/c2ccc(Cl)c(Cl)c2)CC1 | nt | 10 | 88* | nt | nt | nt
CSC1=NS(=O)(=O)c2c(C)nn(C)c2S1 | 1 | 8 | nt | nt | 0 | 87*
CCC(=O)N1[C@@H]2c3ccc(-c4ccccc4)c(=O)n3C[C@H]1[C@H](CO)[C@H]2C(=O)N1CCc2ccccc2C1 | nt | nt | nt | 9 | 1 | 1
O=C(N[C@H]1/C=C\[C@@H](O)CCCC1)OCc1ccccc1 | 4 | -37 | 98* | 70* | 0 | nt
COC(=O)C[C@@H]1CC[C@H]2[C@H](COc3ccc(NC(=O)Nc4ccccc4C)cc3C(=O)N2C)O1 | nt | -4[16.7 µM] | nt | 2 | 3 | -3
O=C(Nc1cccc(O)c1)c1noc2c1CCc1ccccc1-2 | nt | nt | 15 | -33 | -15 | nt
COc1ccc(C(=O)Nc2ccc(CN3CCS(=O)(=O)CC3)cc2)cc1 | 2 | 9 | nt | nt | -6 | 0
COc1ccc(Cc2nc3ccc(C(=O)N4C[C@@H](C)O[C@@H](C)C4)cc3o2)cc1OC | 9 | -21 | 75 | 69* | 2 | -3
C[C@@H]1CCCCO[C@H](CN(C)Cc2ccc(C(F)(F)F)cc2)[C@H](C)CN([C@H](C)CO)C(=O)c2cc(NC(=O)Cc3ccccc3)ccc2O1 | nt | 57*[16.7 µM] | nt | -1 | -1 | nt
COc1cc(NC(=O)c2ccccc2)cc(OC)c1 | 20 | -80 | 23 | 65* | 0 | nt
COCC(C)n1c(-c2ccc3c(c2)NC(=O)CO3)csc1=Nc1ccc(OC(F)F)cc1 (stereo unspecified) | 1 | 83*! | -38 | 9 | nt | -1
CCOC(=O)c1ccc(NC(=O)c2cc(F)c(F)cc2Cl)cc1 | 4 | -1 | 12 | 23 | -2 | -3
COc1ccccc1CNC(=S)NCc1ccc(Cl)cc1 | 1 | nt | -9 | -1 | 137* | -2
COc1ccc(-c2csc(Nc3ccc(C)cn3)n2)cc1OC | 29 | -24 | 55 | 61* | -1 | -4
COc1ccc(OCC(=O)N/N=C(\C)c2ccc(-n3ccnc3)cc2)cc1 | 5 | 18 | 0 | 4 | nt | nt
COc1cccc(C#Cc2ccc([C@H]3[C@H]4CN(C(=O)C5CC5)CC(=O)N4[C@H]3CO)cc2)c1 | nt | nt | nt | nt | nt | 0
CCOC(=O)c1ccc2c(c1)nc(-c1ccccn1)n2CC | 26 | -166 | 64 | 73* | -26 | -5
CCC(=O)N1[C@H](CO)[C@H](c2ccc(-c3ccc(F)cc3)cc2)[C@@H]1CNC(C)=O | nt | nt | nt | 1 | 82* | nt
O=C(c1ccccc1)N1CC2(C1)[C@H](c1ccccc1)[C@H](CO)N2CC1CC1 | nt | nt | nt | nt | nt | -2
O=C(c1ccccn1)N1C[C@H]2[C@@H](c3ccccc31)[C@H](CO)N2C(=O)Cc1ccccc1 | nt | nt | nt | 1 | 0 | -2
SMILES | Wnt bcat act | Env fusion inh | MITF act | esBAF inh | Cneo AK release | ERAP1 HTS inh
COc1ccc(CNC(=O)C[C@H]2C[C@@H]3c4cc(NC(=O)CC5CC5)ccc4O[C@@H]3[C@H](CO)O2)cc1 | nt | 32[16.7 µM] | nt | -7 | -1 | nt
C[C@@H]1CCCCO[C@@H](CN(C)S(=O)(=O)c2ccccc2)[C@H](C)CN([C@@H](C)CO)C(=O)c2cc(NS(=O)(=O)c3cccs3)ccc2O1 | nt | 2[16.7 µM] | nt | 17 | -1 | 1
O=C(CSc1ccccn1)c1ccc2c(c1)OCO2 | 47* | -111 | nt | 51* | -3 | nt
Cc1ccc(NC(=O)Nc2ccc(Cl)cn2)cc1 | 16 | -43 | 78 | nt | nt | -2
COc1ccccc1N=C(C)C1=C(O)CSC1=O | 1 | nt | 2 | 4 | -2 | nt
CCN(CC)c1ccc2cc(-c3nnc(-c4ccccc4)o3)c(=O)oc2c1 | nt | nt | 64 | 46* | 0 | nt
CO[C@H]1CN(C)C(=O)c2cc(NC(=O)C3CCOCC3)ccc2OC[C@H](C)N(Cc2cccnc2)C[C@H]1C | nt | 1[16.7 µM] | nt | -2 | 1 | nt
N/C(=N\OC(=O)c1ccc(Cl)cc1)c1ccn[nH]1 | 49* | -221 | ? | -27 | -26 | 1
CCCCNC(=O)N(O)C1N(/N=C/c2ccccc2F)C(=S)SC1(C)C (stereo unspecified) | -2 | 81* | nt | 7 | -1 | -1
CC(C)CCn1cnc2c(cnn2-c2ccc(F)cc2)c1=O | nt | nt | 23 | 46* | -1 | nt
O=C(Nc1ccccc1)Nc1ccc2ocnc2c1 | -1 | 5 | 3 | 57* | -1 | -2
COc1cccc(/C=C/C(=O)c2c(O)cc(C)oc2=O)c1O | 21 | i | -7 | 6 | -5 | nt
COc1ccc(NC(=O)Nc2ccc3c(c2)C(=O)N([C@H](C)CO)C[C@H](C)[C@H](CN(C)C(=O)Nc2ccc(F)cc2)O3)cc1 | nt | -9[16.7 µM] | nt | 0 | -4 | 3
COCC#Cc1cnc2c(c1)C(=O)N([C@H](C)CO)C[C@@H](C)[C@@H](CN(C)C)O2 | nt | -21[16.7 µM] | nt | 5 | -4 | 3
CCCC#Cc1ccc2c(c1)O[C@@H](CN(C)C(=O)c1ccncc1)[C@@H](C)CN([C@H](C)CO)S2(=O)=O | nt | 14[16.7 µM] | nt | 1 | -1 | 0
COCC#Cc1ccc([C@@H]2[C@@H](CO)N3CCCCN(S(=O)(=O)c4ccccc4F)C[C@@H]23)cc1 | nt | nt | nt | 2 | 2 | 1
C[C@H](CO)N1C[C@H](C)[C@H](CN(C)S(=O)(=O)c2ccc(Cl)cc2)OCc2ccccc2-c2c(n(C)c3ccccc23)C1=O | -7 | 82* | nt | 2 | 0 | 4
O=C(Cn1c2[n+](c3ccc(C(F)(F)F)cc31)CCCCC2)Nc1ccc(Br)cc1 | nt | nt | -15 | nt | nt | nt
C[C@@H]1CN([C@@H](C)CO)C(=O)c2cccc(NC(=O)c3cnccn3)c2O[C@@H]1CN(C)Cc1ccc(Cl)c(Cl)c1 | nt | 6[16.7 µM] | nt | 1 | 4 | -2
Cc1ccc(-c2ccc([C@@H]3[C@H](CO)N4CCCCN(C(=O)c5ccc(F)cc5)C[C@@H]34)cc2)cc1 | nt | nt | nt | -6 | 10 | -4
CCCNC(=O)[C@H]1[C@H](CO)[C@H]2Cn3c(ccc(/C=C/c4ccccc4)c3=O)[C@H]2N1CC | nt | nt | nt | 17 | 16 | 1
CC(C)NC(=O)Nc1ccc2c(c1)CC(=O)N([C@@H](C)CO)C[C@@H](C)[C@@H](CN(C)C(=O)NC1CCCCC1)O2 | nt | 10[16.7 µM] | nt | -2 | 0 | -1

High-throughput results as filed in PubChem.
